Assay results taken from publication PMC7340344 (Journal of medicinal chemistry, 2020).
Counter-ions that a name gives are not always drawn.

Assays:
PCAF = PCAF (Homo sapiens, UniProt Q92831); experiment: Inhibition of PCAF; assay type: biochemical
LSD1 = LSD1 (Homo sapiens, UniProt O60341); experiment: Inhibition of LSD1; assay type: biochemical
Myst3 = Myst3 (Homo sapiens, UniProt Q92794); experiment: Inhibition of Myst3; assay type: biochemical
[1] = system: ER+ breast cancer MCF-7 cells; experiment: RNA sequencing and gene set enrichment analysis; assay type: cell-based, human; details: MCF-7, 6 μM, 48 hours, with estradiol 10 nM; p < 0.001
In short: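 MCF-7 cells were starved for 7 days in phenol red-free DMEM with 10% charcoal-treated FBS. They were then given test compound (6 μM) or DMSO, with or without estradiol (10 nM), for 48 h. Total RNA was sequenced as stranded, rRNA-depleted libraries (HiSeq 2500, paired-end) and mapped to hg38. FPKM values were quantile-normalized and analysed by GSEA against MSigDB and the siRNA p300-knockdown signature (GSE31873, C4–2B cells).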

p300 HAT = target: T1, p300 HAT (Homo sapiens, UniProt Q09472); experiment: Steady-state enzyme kinetics, mode of inhibition; assay type: biochemical
T1 sequence (Q09472 1195-1673): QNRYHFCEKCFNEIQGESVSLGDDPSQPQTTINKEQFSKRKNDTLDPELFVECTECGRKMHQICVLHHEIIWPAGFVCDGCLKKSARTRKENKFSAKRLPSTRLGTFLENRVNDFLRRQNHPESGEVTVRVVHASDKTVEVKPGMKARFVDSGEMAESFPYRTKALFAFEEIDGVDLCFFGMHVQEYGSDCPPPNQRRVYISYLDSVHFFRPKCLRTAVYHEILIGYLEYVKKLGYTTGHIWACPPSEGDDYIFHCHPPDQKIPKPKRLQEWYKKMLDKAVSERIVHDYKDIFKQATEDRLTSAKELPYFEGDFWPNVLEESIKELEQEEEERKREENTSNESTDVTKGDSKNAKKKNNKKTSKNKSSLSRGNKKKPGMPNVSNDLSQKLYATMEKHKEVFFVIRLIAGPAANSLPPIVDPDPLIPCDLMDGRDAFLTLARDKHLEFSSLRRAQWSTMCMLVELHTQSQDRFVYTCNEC
In short: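 Radiometric filter-binding assay with recombinant human GST-p300 HAT domain (residues 1195-1673) expressed in E. coli, at 10 nM. Enzyme was preincubated with test compound for 10 min at 25 °C in 50 mM phosphate, pH 7.0, with 0.01% Brij-35. Histone H3 (1-21) peptide and 3H-Ac-CoA/Ac-CoA started the reaction, with Ac-CoA or peptide concentration varied. After 30 min at 25 °C, formic acid stopped it; peptide was captured on P81 paper, washed with NaHCO3 and scintillation-counted.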

Kasumi-1 leukemia cells = experiment: Western blot of cellular histone acetylation; assay type: cell-based; details: Kasumi-1 cells, 12h, 5 and 10 μM
In short: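 Kasumi-1 cells (10^6/well) were exposed to test compound at 0, 5 and 10 μM for 12 h. Total histones were extracted by kit, and 2 μg per lane were separated by SDS-PAGE and transferred to PVDF. Blots were probed with antibodies to H3K9Ac, H3K18Ac, H3K27Ac and total H3, then with an anti-rabbit IgG secondary.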

MCF-7 = experiment: Cell growth inhibition, MCF-7; assay type: cell-based; details: Homo sapiens, MCF7, read-out: Antiproliferative activity EC50 (μM), MCF-7
p300 HAT and histone H4 = target: T2, p300 HAT and histone H4 (Homo sapiens, UniProt Q09472); experiment: Alpha assay, binding between p300 HAT and histone H4 peptide
T2 sequence (Q09472 1287-1663 limits assumed): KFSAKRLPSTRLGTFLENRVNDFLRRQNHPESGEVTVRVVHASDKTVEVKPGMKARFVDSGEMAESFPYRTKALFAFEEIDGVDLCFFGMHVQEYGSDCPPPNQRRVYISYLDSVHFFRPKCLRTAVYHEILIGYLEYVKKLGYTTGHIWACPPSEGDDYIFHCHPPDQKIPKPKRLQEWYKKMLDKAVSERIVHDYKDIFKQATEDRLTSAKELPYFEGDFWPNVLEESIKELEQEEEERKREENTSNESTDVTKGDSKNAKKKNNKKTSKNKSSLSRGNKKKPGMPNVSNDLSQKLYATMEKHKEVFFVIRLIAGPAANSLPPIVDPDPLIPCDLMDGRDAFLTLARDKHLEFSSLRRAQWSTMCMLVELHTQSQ

p300/CBP HAT = details: cited from earlier work

Sequence of PCAF (Q92831 whole entry): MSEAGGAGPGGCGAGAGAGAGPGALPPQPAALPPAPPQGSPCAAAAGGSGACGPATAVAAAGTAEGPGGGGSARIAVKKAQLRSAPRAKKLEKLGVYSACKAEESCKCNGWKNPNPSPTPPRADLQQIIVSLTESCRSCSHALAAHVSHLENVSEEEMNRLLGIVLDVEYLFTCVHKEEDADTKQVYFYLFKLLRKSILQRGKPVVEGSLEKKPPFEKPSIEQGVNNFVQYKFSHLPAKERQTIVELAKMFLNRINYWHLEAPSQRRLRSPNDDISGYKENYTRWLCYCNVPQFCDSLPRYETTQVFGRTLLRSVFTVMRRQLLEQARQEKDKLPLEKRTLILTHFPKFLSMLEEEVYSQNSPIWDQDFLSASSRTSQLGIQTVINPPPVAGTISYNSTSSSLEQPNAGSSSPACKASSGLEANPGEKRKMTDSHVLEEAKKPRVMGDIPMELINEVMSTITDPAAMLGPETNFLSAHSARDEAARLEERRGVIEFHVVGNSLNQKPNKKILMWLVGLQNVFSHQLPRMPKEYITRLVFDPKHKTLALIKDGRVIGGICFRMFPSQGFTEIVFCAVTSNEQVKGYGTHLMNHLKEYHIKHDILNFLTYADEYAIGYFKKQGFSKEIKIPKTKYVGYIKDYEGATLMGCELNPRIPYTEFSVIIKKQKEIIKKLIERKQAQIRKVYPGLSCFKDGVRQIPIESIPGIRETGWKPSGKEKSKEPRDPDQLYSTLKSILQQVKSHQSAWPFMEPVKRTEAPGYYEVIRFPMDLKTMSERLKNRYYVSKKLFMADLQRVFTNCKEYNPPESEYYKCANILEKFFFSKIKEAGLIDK
Sequence of Myst3 (Q92794 whole entry): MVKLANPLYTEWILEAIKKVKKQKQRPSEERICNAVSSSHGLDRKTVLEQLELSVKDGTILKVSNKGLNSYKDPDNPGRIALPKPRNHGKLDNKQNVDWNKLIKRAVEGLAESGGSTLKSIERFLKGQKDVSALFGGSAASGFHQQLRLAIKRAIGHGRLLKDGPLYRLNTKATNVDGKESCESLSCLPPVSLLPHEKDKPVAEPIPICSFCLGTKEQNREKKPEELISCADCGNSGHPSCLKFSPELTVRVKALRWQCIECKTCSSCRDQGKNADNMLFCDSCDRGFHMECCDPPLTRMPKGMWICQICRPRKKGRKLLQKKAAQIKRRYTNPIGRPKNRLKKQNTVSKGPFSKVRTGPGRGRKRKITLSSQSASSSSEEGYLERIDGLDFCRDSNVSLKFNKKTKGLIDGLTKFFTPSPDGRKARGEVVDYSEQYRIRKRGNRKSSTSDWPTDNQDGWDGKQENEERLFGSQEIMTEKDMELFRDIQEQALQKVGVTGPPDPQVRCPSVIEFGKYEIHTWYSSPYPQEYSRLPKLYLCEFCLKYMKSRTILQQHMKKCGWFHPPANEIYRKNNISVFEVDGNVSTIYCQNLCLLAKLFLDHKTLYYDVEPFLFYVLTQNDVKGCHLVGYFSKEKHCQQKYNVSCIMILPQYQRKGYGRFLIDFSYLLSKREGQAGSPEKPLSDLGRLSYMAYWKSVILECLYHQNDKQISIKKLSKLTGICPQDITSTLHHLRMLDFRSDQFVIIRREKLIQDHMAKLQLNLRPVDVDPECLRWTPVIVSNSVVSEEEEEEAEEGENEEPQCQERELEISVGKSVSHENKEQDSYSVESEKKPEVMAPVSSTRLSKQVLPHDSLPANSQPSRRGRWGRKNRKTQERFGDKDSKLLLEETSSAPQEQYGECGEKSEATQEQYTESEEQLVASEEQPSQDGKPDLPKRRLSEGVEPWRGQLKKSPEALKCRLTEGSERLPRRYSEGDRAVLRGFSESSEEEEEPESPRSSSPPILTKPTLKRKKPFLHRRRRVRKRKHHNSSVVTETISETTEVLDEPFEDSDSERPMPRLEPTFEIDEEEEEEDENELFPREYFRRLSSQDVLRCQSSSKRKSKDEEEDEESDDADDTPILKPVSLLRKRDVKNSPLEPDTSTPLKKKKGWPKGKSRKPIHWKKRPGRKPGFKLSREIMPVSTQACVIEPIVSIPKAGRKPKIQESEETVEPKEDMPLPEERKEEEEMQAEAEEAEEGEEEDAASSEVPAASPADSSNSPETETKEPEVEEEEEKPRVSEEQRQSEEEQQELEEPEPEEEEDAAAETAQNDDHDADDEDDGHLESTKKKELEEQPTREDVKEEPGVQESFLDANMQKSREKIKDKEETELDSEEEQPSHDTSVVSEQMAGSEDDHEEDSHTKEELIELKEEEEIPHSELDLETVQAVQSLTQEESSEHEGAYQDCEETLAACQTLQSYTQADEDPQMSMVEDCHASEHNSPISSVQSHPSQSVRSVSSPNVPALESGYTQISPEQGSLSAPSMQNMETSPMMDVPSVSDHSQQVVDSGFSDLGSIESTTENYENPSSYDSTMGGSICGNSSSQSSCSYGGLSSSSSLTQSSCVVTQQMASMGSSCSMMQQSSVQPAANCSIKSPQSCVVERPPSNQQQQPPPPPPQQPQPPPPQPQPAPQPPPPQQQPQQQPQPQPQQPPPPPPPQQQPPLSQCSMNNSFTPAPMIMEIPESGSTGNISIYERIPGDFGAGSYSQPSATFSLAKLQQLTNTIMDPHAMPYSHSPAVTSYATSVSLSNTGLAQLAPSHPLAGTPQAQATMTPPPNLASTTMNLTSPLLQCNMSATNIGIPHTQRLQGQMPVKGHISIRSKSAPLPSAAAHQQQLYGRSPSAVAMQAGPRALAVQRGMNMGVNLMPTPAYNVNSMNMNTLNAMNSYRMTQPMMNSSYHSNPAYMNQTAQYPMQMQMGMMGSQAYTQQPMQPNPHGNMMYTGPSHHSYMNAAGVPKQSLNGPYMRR

| Structure (SMILES) | inhibition of PCAF activity at 50 μM (PCAF) | inhibition of LSD1 activity at 50 μM (LSD1) | inhibition of Myst3 activity at 50 μM (Myst3) | NES, gene set upregulated by estradiol [1] | NES, genes suppressed by estradiol [1] | normalized enrichment score (NES), genes suppressed by p300 knockdown (GSE31873) [1] | mode of inhibition against the cofactor Ac-CoA (p300 HAT; Ac-CoA 0.5 - 8 μM (0.07-[…] Km)) | mode of inhibition against the substrate histone (p300 HAT; histone peptide 2 - 100 μM) | cellular acetylation of histone H3K9, H3K18 and H3K27 (Kasumi-1 leukemia cells) | EC50 (MCF-7) | effect on binding between p300 HAT and histone H4 (in words) (p300 HAT and histone H4) | mode of inhibition (p300/CBP HAT) |
| --- | --- | --- | --- | --- | --- | --- | --- | --- | --- | --- | --- | --- |
| CC(C)(C)c1ccc(-c2cc(CNCC3CCNCC3)sc2-c2ccc(C(C)(C)C)cc2)cc1 [Compound 12, 1-(4,5-bis(4-(tert-Butyl)phenyl)thiophen-2-yl)-N-(piperidin-4-ylmethyl)methanamine hydrochloride] | did not significantly inhibit | did not significantly inhibit | did not significantly inhibit | −9.19 | 7.41 | −3.32 | non-competitive | competitive | significantly inhibit | ~3 µM |  |  |
| CNC(=O)Nc1ccc2c(c1)CC[C@@]21OC(=O)N(CC(=O)N(Cc2ccc(F)cc2)[C@@H](C)C(F)(F)F)C1=O [Compound A-485, reference compound] |  |  |  |  |  |  |  |  |  |  | did not affect the binding | competitive against the enzyme cofactor acetyl coenzyme A (Ac-CoA) |
